Rows were chosen to be rich in hits. Some 3% of all compounds tested hit in one or more screens of this group.
MIN6 prolif = inducers of beta-cell replication in MIN6 cells | MIN6 cells proliferation, ATPlite luminescence, 48 h; cells starved in 0.2% serum; 100% = growth in 10% serum | proliferation, % at 10 µM | actives 0.29% (n = 330,000) | AID 2380;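 active means compounds whose signal lies at least 3.5 SD above the mean of all wells on their plate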;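 further: 0% = DMSO-treated cells in low-serum medium and 100% = 10% serum control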
Apaf1 inhib = human Apaf-1 inhibition; reconstituted apoptosome caspase-3 activity, DEVD-Rh110 fluorescence; inhibition, % at 20 µM; actives 0.71% (n = 330,000); AID 489030; active means inhibition of at least 40% at 20 µM;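 further: plate controls were DMSO wells for no effect and DEVD-CHO caspase inhibitor wells for full effect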
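Assay system – apoptosome proteins · Medium – Hepes buffer, pH 7.5 · Also added – cytochrome c with DEVD-Rh110 · Timing – 30 min compound preincubation, 50 min activation, room temperature · Detection – Rh110 fluorescence, excitation 480 nm, emission 540 nm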
MPTP inh = inhibitors of mitochondrial permeability transition pore | isolated mouse mitochondria, Ca2+ swelling absorbance, 30 min | inhibition, % at 10 µM | actives 1.4% (n = 360,000);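 active means inhibition of 50% or more, scaled per plate between neutral and stimulator controls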;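 further: 0% = DMSO wells given calcium and 100% = 1 mM EGTA wells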
UBC13 polyUb = blocks human UBC13 polyubiquitin chain formation | inhibition, % at 20 µM | actives 0.47% (n = 330,000) | TR-FRET; in the data active means inhibition above about 45%, passing the limit was not always enough
Target sequence (P61088 whole entry, looked up): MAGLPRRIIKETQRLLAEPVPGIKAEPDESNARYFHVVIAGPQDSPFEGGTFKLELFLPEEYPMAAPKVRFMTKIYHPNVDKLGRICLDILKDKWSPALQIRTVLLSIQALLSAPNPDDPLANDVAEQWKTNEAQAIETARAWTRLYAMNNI
hiPSC survival = increases survival of single human iPS cells; hiPSC single-cell survival, ATPlite luminescence; 100% = ROCK inhibitor wells, 0% = DMSO; survival enhancement, % at 20 µM; actives 0.044% (n = 360,000); AID 602274; in the data active means survival enhancement above about 18%;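 further: cells exposed to compounds for 16 hours before the ATP read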
Granule exo inh = lytic granule exocytosis inhibition | TALL-104 LAMP-1 surface exposure, flow cytometry; cells stimulated with thapsigargin and PMA | inhibition, % at 10 µM | actives 0.66% (n = 360,000) | AID 651702;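 active means inhibition above about 55%, limit read from the data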
Rh123 counter = membrane potential counter-screen of mitochondrial pore inhibitors. shares compounds with MPTP inh. isolated mitochondria, Rhodamine 123 fluorescence. inhibition, % at 10 µM. actives 78% (n = 5,000); in the data active means inhibition above about 22%;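 further: 0% = DMSO vehicle and 100% = positive control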
MPTP abs DR = MPTP inhibition, dose response swelling confirmation; IC50, µM; shares compounds with MPTP inh; actives 58% (n = 780); isolated mitochondria swelling, absorbance; AID 651561; in the data active means IC50 below about 20 µM
MPTP counter DR = active in counter-screen for permeability transition pore inhibitors. shares compounds with MPTP inh. isolated mitochondria counterscreen, fluorescence read-out. IC50, µM. actives 49% (n = 780). AID 651564; in the data active means IC50 below about 80 µM
An asterisk follows results filed as active; i = inactive; x = not tested or not shown.

SMILES | MIN6 prolif | Apaf1 inhib | MPTP inh | UBC13 polyUb | hiPSC survival | Granule exo inh | Rh123 counter | MPTP abs DR | MPTP counter DR
O=C(Nc1ccc(F)cc1F)c1ccc(S(=O)(=O)NCc2ccco2)cc1 | -3.1 | -6.2 | -0.6 | 4.3 | -0.2 | -2.0 | x | x | x
Cc1ccc(C)c(NC(=O)c2cc3ccccn3n2)c1 | -2.4 | 4.2 | 52.8* | 5.6 | -1.7 | 0.1 | 5.1 | i | >80
O=C(/C=C/c1ccccc1)NC(NC(=S)Nc1ccc(Cl)cc1Cl)C(Cl)(Cl)Cl (stereo not drawn) | -5.7 | 8.2 | 102.4* | -37.6 | 3.6 | 12.7 | 63.4* | x | x
CC(C)N=C(NC#N)SCc1ccccc1F | -2.1 | -10.9 | -0.6 | -2.2 | -1.6 | -3.3 | x | x | x
CCCOc1ccc(Br)cc1CSC(=N)N | -5.8 | 10.7 | 96.8* | 17.2 | -2.9 | 6.1 | 91.5* | x | x
CC(C)(C)C(=O)NC(=S)NNC(=O)c1ccncc1 | -3.3 | -9.1 | 0.9 | -0.7 | 0.5 | -0.6 | x | x | x
Cc1ccccc1OCCCSc1nc2ccccc2[nH]1 | 0.0 | -7.2 | 67.8* | 8.8 | 2.2 | -2.9 | 99.1* | x | x
Cc1ccc(NS(=O)(=O)c2ccc(Cl)c(C(=O)Nc3ccccc3-c3nc4ccccc4[nH]3)c2)cc1C | 0.0 | 7.1 | 87.6* | 0.0 | -1.2 | 14.4 | 58.1* | x | x
O=[N+]([O-])c1ccc(O)c(-c2nc(-c3ccccc3)c(-c3cccs3)[nH]2)c1 | -5.5 | -5.7 | 91.0* | -55.6 | -0.8 | -2.2 | 85.8* | x | x
CCCn1c(Oc2ccccc2)nc2c1c(=O)n(C)c(=O)n2C | -1.2 | -4.1 | 1.1 | -3.0 | 0.9 | -10.3 | x | x | x
CC(OCCN1CCCC1)(c1ccc(F)cc1)c1ccc(F)cc1 | 0.0 | -7.4 | 75.5* | 9.6 | -1.6 | -0.8 | -2.1 | i | >80
c1ccc(C[C@H]2CNCCN2CC2CCCCC2)cc1 | -1.1 | -1.5 | 4.7 | 18.3 | -2.2 | 16.7 | x | x | x
O=C(Nc1ccc(Br)cc1)Nc1ccccc1Cl | -6.8 | 16.4 | 78.5* | 3.6 | 0.4 | 11.8 | 103.2* | x | x
Cc1ccc(-c2nn3c(C)nnc3s2)cc1NC(=O)CSc1ccc(Cl)cc1 | -0.2 | 15.3 | 0.0 | 1.9 | -1.2 | 16.0 | x | x | x
Cc1nnc(SC(C(=O)Nc2ccc(Cl)c([N+](=O)[O-])c2)c2ccccc2)[nH]c1=O (stereo not drawn) | -0.4 | 0.7 | 74.0* | -0.5 | 0.1 | 1.7 | 50.5* | x | x
CSc1ccc(CNC(=O)CCn2ccc3cc(S(=O)(=O)N4CCCC4)ccc32)cc1 | -1.0 | -2.6 | -1.3 | 11.4 | -0.1 | -0.3 | x | x | x
Cc1ccc(S(=O)(=O)NCc2ccc(C(=O)NCCN(Cc3ccccc3)C(C)C)cc2)cc1 | -4.7 | 19.8 | 50.9* | -0.7 | -0.1 | 1.5 | 71.1* | x | x
CN(C)CCN(C(=O)c1ccc(S(=O)(=O)N2CCc3ccccc32)cc1)c1nc2ccc(F)cc2s1 | -0.1 | 4.2 | 0.3 | -0.7 | 0.6 | -4.8 | x | x | x
Cc1ccc(C2=NC(=O)/C(=C/c3cc(O)c(O)c(Br)c3)S2)cc1 | -4.7 | 22.1 | 114.1* | -22.3 | -1.0 | -8.6 | 36.1* | x | x
COc1ccc(CCn2c(N)c(S(=O)(=O)c3cccs3)c3nc4ccccc4nc32)cc1OC | 2.6 | -0.1 | 0.1 | -10.3 | -1.6 | -0.8 | x | x | x
CCOc1ccc(C(=O)Nc2cccc([N+](=O)[O-])c2)cc1Br | -3.3 | -7.6 | 79.6* | 1.5 | 1.8 | -0.7 | 68.8* | x | x
C[n+]1cccc(/C=N/Nc2nc(Cl)c(C#N)c(Cl)c2Cl)c1 | -1.2 | -8.9 | 65.4* | -13.2 | -0.2 | -2.3 | 64.4* | x | x
CC1CC(C)CN(Cc2nc(N)nc(Nc3ccc4ccccc4c3)n2)C1 (stereo not drawn) | -3.7 | 7.2 | 62.6* | 3.3 | -1.8 | 8.7 | -11.4 | >100 | >80
Cc1cccc2[nH]c3c(N4CC=C(c5ccc(F)cc5)CC4)ncnc3c12 | -3.9 | 4.3 | 66.5* | -2.2 | 0.2 | 36.9 | 62.3* | x | x

Source: PubChem BioAssay (several laboratories)
